Data set [1] concerns Canis familiaris. Nature of the data set: Effect on respiratory function in spontaneously breathing mongrel dog assessed as change in intrapleural pressure at 5 mg/kg after intravenous infusion for 15 mins (RVb= 12.6+/-17.1 %). In kind it is functional, Canis lupus familiaris.
The test system of data set [2] is Canis familiaris. Nature of the data set: Effect on respiratory function in spontaneously breathing mongrel dog assessed as change in intrapleural pressure at 5 mg/kg after intravenous infusion for 60 mins (RVb= 18.5+/-19.9 %). In kind it is functional, Canis lupus familiaris.
Data set [3] in a line: Plasma concentration in rat at 30 mg/kg, po after 1 hr. In kind it is ADME, organism-based. Also on record: dose 30 mg/kg, route oral. The method, boiled down: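 Rats (n = 9, renal function study) given 30 mg/kg po; plasma levels measured in a separate cohort dosed the same way, sampled at 1 and 5 h after dosing.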
Data set [4] deals with Canis familiaris. Nature of the data set: Effect on respiratory function in spontaneously breathing mongrel dog assessed as change in airway resistance at 5 mg/kg after intravenous infusion for 15 mins (RVb= 27.8+/-17.9 %). The class given is functional, Canis lupus familiaris.
Data set [5] relates to Canis familiaris. Nature of the data set: Effect on respiratory function in spontaneously breathing mongrel dog assessed as change in airway resistance at 5 mg/kg after intravenous infusion for 30 mins (RVb= 20.2+/-12.3 %). In kind it is functional, Canis lupus familiaris.
Data set [6] has as its system Canis familiaris. Nature of the data set: Effect on respiratory function in spontaneously breathing mongrel dog assessed as change in pulmonary compliance at 5 mg/kg after intravenous infusion for 6 mins (RVb= 6.0+/-4.2 %). The class given is functional, Canis lupus familiaris.
Data set [7] has as its system Canis familiaris. Nature of the data set: Effect on respiratory function in spontaneously breathing mongrel dog assessed as change in pulmonary compliance at 5 mg/kg after intravenous infusion for 30 mins (RVb= -2.8+/-4.0 %). The class given is functional, Canis lupus familiaris.
Data set [8] has as its system Canis familiaris. Nature of the data set: Effect on respiratory function in spontaneously breathing mongrel dog assessed as change in heart rate at 5 mg/kg after intravenous infusion for 30 mins (RVb= -0.9+/-3.8 %). The class given is functional, Canis lupus familiaris.
A short description of data set [9]: Plasma concentration in spontaneously breathing dog at 5 mg/kg, iv after 6 mins. In kind it is ADME, organism-based, Canis lupus familiaris. Also on record: dose 5 mg/kg, route intravenous. The procedure, abridged:
(§1)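 Spontaneously breathing, barbiturate-anesthetized mongrel dogs (n = 4) infused iv at 5.0 mg/kg over 6 min. Total pooled plasma concentrations taken at 6, 15, 30 and 60 min.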

Data set [10] can be described thus: Plasma concentration in spontaneously breathing dog at 5 mg/kg, iv after 30 mins. The class given is ADME, organism-based, Canis lupus familiaris. Also on record: dose 5 mg/kg, route intravenous. The procedure, abridged:
as §1

Data set [11] can be described thus: Aqueous solubility at pH 7.4. In kind it is physicochemical. To be noted: aqueous medium. The method, boiled down:
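Solubility measured in water at pH 7.4.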

Data set [12] deals with Rattus norvegicus. Nature of the data set: Anxiolytic activity in rat assessed as decrease in latency to exit dark chamber at 10 mg/kg, po by defensive withdrawal test relative to untreated control. Details: scale not given: the % may be the effect or the level left. In kind it is functional. The method, boiled down:
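Rat defensive withdrawal: latency to leave the dark chamber and explore the open field, maximum 900 s. Dosed orally in 0.25% Methocel 60 min before testing; n = 8 per dose, mean ± SEM. Analysed by Kruskal–Wallis followed by Mann–Whitney U against vehicle.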

The test system of data set [13] is Rattus norvegicus. Nature of the data set: Toxicity in rat assessed as total distance traveled at 30 mg/kg, po after 1 hr by spontaneous locomotor test. In kind it is functional. The procedure, abridged: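 Rat spontaneous locomotor activity test with oral dosing in 0.25% Methocel 1 h before testing, at doses up to 100 mg/kg. Values are mean ± SEM, with N rats per group, compared with the vehicle (zero-dose) group.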

Converted amounts (≈) assume the structure as drawn.

Turning to `CC[C@@H](C)Nc1nc(C)nc2c(-c3ccc(OC)nc3C)c(C)nn12` [PEXACERFONT], the Activity is given as 6.5% in the data set on Canis familiaris [1]; 0.7% with Canis familiaris [2]; 9% with Canis familiaris [4]; -57.5% in the data set with Canis familiaris [5]; -2.5% in the data set with Canis familiaris [6]; -22.3% in the data set with Canis familiaris [7]. Besides, the Activity in the data set on Canis familiaris [8] is on record as -2.5%; in the data set on Rattus norvegicus [12], 65%; with Rattus norvegicus [13] it was 4846 cm. This compound also showed a concentration at 1 h in data set [3] of 3990 nM. For the same compound, the concentration at 0.1 h in data set [9] came out at 1790 nM. For the same compound, the concentration at 0.5 h in data set [10] was 412 nM. The solubility in [11] was 16 µg/mL (≈ 47 µM).

Broadly, the solubility is the concentration that dissolves in the medium under given conditions.

The record behind these values is ChEMBL document CHEMBL1138476 (J Med Chem, 2009).
